These results are taken from ChEMBL document CHEMBL1687888, “Synthesis, hypoxia-selective cytotoxicity of new 3-amino-1,2,4-benzotriazine-1,4-dioxide derivatives” (Eur J Med Chem, 2011).

Broadly, the IC50 is the concentration that inhibits the measured activity by half. Read a low IC50 as greater potency in that assay.

Type in all cases: functional, cell-based
Experiment [1] relates to K562. As to the kind of experiment: Cytotoxicity against human K562 cells for 72 hrs under hypoxic condition by MTT assay. The note with it: K562, 72 h. The method in brief: (§1)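 RPMI-1640 with heat-inactivated 10% FBS plus penicillin/streptomycin; hypoxia 3% O2, 5% CO2 or normoxia 20% O2, 5% CO2, 37 °C. Compounds dissolved in DMSO at 10.0 mg/mL (stock), then diluted; cells seeded 5×10³ per well. Viability read by MTT kit; IC50 taken as concentration giving 50% absorbance inhibition versus control cells.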
For orientation: Formazan colour is commonly taken as a measure of viable cells.

Experiment [2] concerns SMMC-7721. As to the kind of experiment: Cytotoxicity against human SMMC7721 cells for 72 hrs under hypoxic condition by MTT assay. As to conditions: SMMC-7721, 72 h. The method in brief: as §1
Experiment [3] relates to PC-3. Briefly: Cytotoxicity against human PC3 cells for 72 hrs under normoxic condition by MTT assay. The note with it: PC-3, 72 h. In a few lines:
as §1

The test system of experiment [4] is A549. Briefly: Cytotoxicity against human A549 cells for 72 hrs under hypoxic condition by MTT assay. As to conditions: A549, 72 h. The method in brief:
as §1

In experiment [5] the test system is KB. Briefly: Cytotoxicity against human KB cells for 72 hrs under normoxic condition by MTT assay. The method in brief:
as §1

Experiment [6] deals with A549. As to the kind of experiment: Cytotoxicity against human A549 cells for 72 hrs under normoxic condition by MTT assay. The note with it: A549, 72 h. The method in brief:
as §1

For experiment [7], the system named is SMMC-7721. Briefly: Cytotoxicity against human SMMC7721 cells for 72 hrs under normoxic condition by MTT assay. As to conditions: SMMC-7721, 72 h. The method in brief: as §1
Experiment [8] has as its system K562. Briefly: Cytotoxicity against human K562 cells for 72 hrs under normoxic condition by MTT assay. The note with it: K562, 72 h. The method in brief: as §1
Experiment [9] has as its system PC-3. Briefly: Cytotoxicity against human PC3 cells for 72 hrs under hypoxic condition by MTT assay. The note with it: PC-3, 72 h. The method in brief:
as §1

For experiment [10], the system named is KB. Briefly: Cytotoxicity against human KB cells for 72 hrs under hypoxic condition by MTT assay. The method in brief:
as §1

For the molecule `Nc1n[n+]([O-])c2ccccc2[n+]1[O-]` [TIRAPAZAMINE], the IC50 in the experiment on K562 [1] was 1.81 µM; in the experiment with SMMC-7721 [2], 4.75 µM; in the experiment with PC-3 [3] it was 21 µM; in the experiment on A549 [4], 1.93 µM; with KB [5], 6.29 µM; with A549 [6], 7.43 µM. Moreover, the IC50 in the experiment with SMMC-7721 [7] came to 32.8 µM; in the experiment with K562 [8], 19.4 µM; in the experiment on PC-3 [9], 1.17 µM; with KB [10], 18.7 µM.
As for `COCNc1n[n+]([O-])c2ccccc2[n+]1[O-]`, the IC50 with K562 [1] came to 3.79 µM; with SMMC-7721 [2], 2.48 µM; in the experiment with PC-3 [3] it was 7.51 µM; with A549 [4], 2.77 µM; with KB [5], 1.58 µM; with A549 [6], 7.45 µM. The IC50 in the experiment with SMMC-7721 [7] amounted to 6.67 µM; with K562 [8], 7.8 µM; in the experiment with PC-3 [9], 4.27 µM; in the experiment with KB [10], 9.07 µM.
With `COc1ccc2c(c1)[n+]([O-])nc(NCOC(C)c1ccccc1)[n+]2[O-]` (stereo not given), the IC50 in the experiment with K562 [1] worked out at 0.25 µM; with SMMC-7721 [2], 0.74 µM; with PC-3 [3], 4.14 µM; in the experiment on A549 [4], 0.22 µM; in the experiment on KB [5], 0.22 µM; with A549 [6] it was 3.13 µM. Also, the IC50 in the experiment with SMMC-7721 [7] is 8.04 µM; in the experiment on K562 [8], 6.69 µM; in the experiment with PC-3 [9] it was > 100 µM; in the experiment on KB [10], 12.4 µM.
As to `CCCCCOCNc1n[n+]([O-])c2ccccc2[n+]1[O-]`, the concentration for half-maximal inhibition (IC50) worked out at 3.3 µM in the experiment with K562 [1]; 3.05 µM in the experiment on SMMC-7721 [2]; 9.2 µM with PC-3 [3]; 2.9 µM in the experiment with A549 [4]; 1.22 µM with KB [5]; 6.46 µM in the experiment with A549 [6]. Besides, the 50% inhibitory concentration (IC50) turned out to be 17 µM in the experiment with SMMC-7721 [7], 14.5 µM with K562 [8], 8.51 µM in the experiment on PC-3 [9] and 39.5 µM with KB [10].
Take `[O-][n+]1nc(NCOCc2ccc(Cl)cc2)[n+]([O-])c2ccccc21`: the half-maximal inhibitory concentration (IC50) in the experiment on K562 [1] stood at 1.85 µM; in the experiment with SMMC-7721 [2], 0.81 µM; in the experiment with PC-3 [3], 5.76 µM; with A549 [4], 2.19 µM; with KB [5] it was 1.3 µM; in the experiment on A549 [6], 1.47 µM. Also, the IC50 worked out at 14.5 µM in the experiment on SMMC-7721 [7], 3.26 µM with K562 [8], 5.1 µM with PC-3 [9] and 8.26 µM in the experiment on KB [10].
Consider `CCCCOCNc1n[n+]([O-])c2ccccc2[n+]1[O-]`, for which the IC50 in the experiment with K562 [1] amounted to 3.24 µM; with SMMC-7721 [2], 3.99 µM; in the experiment with PC-3 [3] it was 14.7 µM; with A549 [4] it was 2.32 µM; in the experiment with KB [5], 1.75 µM; in the experiment on A549 [6] it was 6.31 µM. In addition, the IC50 with SMMC-7721 [7] turned out to be 21.1 µM; with K562 [8], 17.6 µM; with PC-3 [9], 6.01 µM; in the experiment on KB [10], 15.2 µM.
In the case of `CCCCCCCOCNc1n[n+]([O-])c2ccccc2[n+]1[O-]`, the IC50 was 6.17 µM in the experiment with K562 [1]; 3.09 µM in the experiment on SMMC-7721 [2]; 1.21 µM in the experiment with PC-3 [3]; 3.49 µM with A549 [4]; 2.52 µM with KB [5]; 2.61 µM with A549 [6]. The IC50 in the experiment with SMMC-7721 [7] turned out to be 7.03 µM; in the experiment with K562 [8], 2.97 µM; with PC-3 [9] it was 0.39 µM; with KB [10] it was 14 µM.
For `COc1ccc2c(c1)[n+]([O-])nc(NCOCc1ccccc1)[n+]2[O-]`, the IC50 was 0.24 µM in the experiment on K562 [1]; 1.19 µM in the experiment with SMMC-7721 [2]; 8.58 µM in the experiment with PC-3 [3]; 4.47 µM in the experiment with A549 [4]; 2.4 µM in the experiment on KB [5]; 2.5 µM with A549 [6]. In addition, the IC50 in the experiment on SMMC-7721 [7] was 21.4 µM; in the experiment with K562 [8] it was 27.5 µM; with PC-3 [9], 88.5 µM; with KB [10], 18.1 µM.
As for `CCCCCOCNc1n[n+]([O-])c2cc(OC)ccc2[n+]1[O-]`, the half-inhibitory concentration (IC50) with K562 [1] came out at 0.45 µM; with SMMC-7721 [2], 0.55 µM; in the experiment on PC-3 [3], 3.63 µM; in the experiment with A549 [4] it was 2.51 µM; with KB [5], 2.81 µM; in the experiment with A549 [6] it was 5.04 µM. Besides, the 50% inhibitory concentration (IC50) was found to be 12.9 µM with SMMC-7721 [7], 7.11 µM with K562 [8], 30.9 µM in the experiment with PC-3 [9] and 16.9 µM in the experiment on KB [10].
With `CCCOCNc1n[n+]([O-])c2ccccc2[n+]1[O-]`, the IC50 was 3.89 µM in the experiment on K562 [1]; 5.53 µM with SMMC-7721 [2]; 14.2 µM in the experiment on PC-3 [3]; 3.74 µM in the experiment on A549 [4]; 1.95 µM with KB [5]; 7.46 µM in the experiment on A549 [6]. In addition, the IC50 with SMMC-7721 [7] came to 19.5 µM; in the experiment on K562 [8] it was 17.6 µM; in the experiment with PC-3 [9], 7.4 µM; in the experiment on KB [10], 10.2 µM.
Turning to `CC(C)CCOCNc1n[n+]([O-])c2ccccc2[n+]1[O-]`, the half-inhibitory concentration (IC50) is 5.85 µM in the experiment on K562 [1]; 2.86 µM with SMMC-7721 [2]; 11.1 µM in the experiment with PC-3 [3]; 2.11 µM in the experiment on A549 [4]; 3.04 µM with KB [5]; 7.27 µM with A549 [6]. In addition, the concentration for half-maximal inhibition (IC50) worked out at 15.9 µM with SMMC-7721 [7], 13.1 µM with K562 [8], 7.52 µM in the experiment with PC-3 [9] and 5.21 µM in the experiment on KB [10].
Take `O=[N+]([O-])c1cccc(COCNc2n[n+]([O-])c3ccccc3[n+]2[O-])c1`: the IC50 turned out to be 0.65 µM in the experiment with K562 [1]; 0.52 µM in the experiment on SMMC-7721 [2]; 3.07 µM in the experiment on PC-3 [3]; 3.44 µM in the experiment with A549 [4]; 0.58 µM in the experiment on KB [5]; 2.89 µM with A549 [6]. The IC50 is 8.54 µM with SMMC-7721 [7], 5.65 µM in the experiment with K562 [8], > 100 µM in the experiment with PC-3 [9] and 16.6 µM in the experiment with KB [10].
Regarding `CC(OCNc1n[n+]([O-])c2ccccc2[n+]1[O-])c1ccccc1` (stereo not given), the IC50 in the experiment on K562 [1] is 2.24 µM; in the experiment with SMMC-7721 [2], 2.47 µM; with PC-3 [3], 6.08 µM; in the experiment on A549 [4], 2.81 µM; in the experiment with KB [5], 2.51 µM; with A549 [6], 2.71 µM. Moreover, the IC50 in the experiment with SMMC-7721 [7] amounted to 12.9 µM; with K562 [8], 8.72 µM; in the experiment on PC-3 [9], 10.7 µM; in the experiment with KB [10], 14 µM.
For `CCCOCNc1n[n+]([O-])c2cc(OC)ccc2[n+]1[O-]`, the IC50 came to 3.52 µM with K562 [1]; 1.07 µM with SMMC-7721 [2]; 6.57 µM in the experiment on PC-3 [3]; 2.54 µM with A549 [4]; 3.2 µM in the experiment with KB [5]; 2.81 µM in the experiment on A549 [6]. Also, the IC50 with SMMC-7721 [7] came to 2.88 µM; with K562 [8] it was 4.28 µM; in the experiment on PC-3 [9] it was 10.6 µM; in the experiment on KB [10], 12 µM.
As to `[O-][n+]1nc(NCOCc2ccccc2)[n+]([O-])c2ccccc21`, the IC50 in the experiment on K562 [1] was determined as 4.69 µM; in the experiment on SMMC-7721 [2], 4.79 µM; in the experiment on PC-3 [3], 13.4 µM; in the experiment on A549 [4] it was 4.14 µM; in the experiment on KB [5], 5.72 µM; in the experiment with A549 [6], 10.8 µM. Further, the IC50 with SMMC-7721 [7] is 20.1 µM; with K562 [8] it was 16.1 µM; with PC-3 [9], 11.9 µM; with KB [10], 12.3 µM.
On to `[O-][n+]1nc(NCOC2CCCCC2)[n+]([O-])c2ccccc21`, for which the IC50 in the experiment on K562 [1] amounted to 4.88 µM; with SMMC-7721 [2], 4.17 µM; in the experiment with PC-3 [3], 3.25 µM; in the experiment with A549 [4], 1.2 µM; in the experiment on KB [5], 4.39 µM; in the experiment with A549 [6], 5.18 µM. Besides, the IC50 with SMMC-7721 [7] amounted to 28.2 µM; with K562 [8], 10.8 µM; in the experiment with PC-3 [9] it was 6.67 µM; with KB [10], 22.1 µM.
